Assay outcomes as filed in PubChem BioAssay.
iPSC survival up: increases survival of single human iPS cells; hiPSC single-cell survival, ATPlite luminescence; 100% = ROCK inhibitor wells, 0% = DMSO; survival enhancement, % at 20 µM; 360,000 compounds, 0.044% hits; in the data active = survival enhancement above about 18%;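 also: cells exposed to compounds for 16 hours before the ATP read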
MC4R antag cAMP: antagonists of human melanocortin 4 receptor (MC4R) | P32245 | MC4R-expressing cells, MTII-stimulated cAMP, LANCE TR-FRET | inhibition, % at 6.5 µM | 360,000 compounds, 0.48% hits | AID 540295;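 active = inhibition above its plate's cutoff, the mean of tested wells on that plate plus 3 SD, cut at about 29% in these data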;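 also: 0% = Melanotan II alone and 100% = Melanotan II plus saturating MCL0020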
Target sequence (P32245 whole entry, looked up): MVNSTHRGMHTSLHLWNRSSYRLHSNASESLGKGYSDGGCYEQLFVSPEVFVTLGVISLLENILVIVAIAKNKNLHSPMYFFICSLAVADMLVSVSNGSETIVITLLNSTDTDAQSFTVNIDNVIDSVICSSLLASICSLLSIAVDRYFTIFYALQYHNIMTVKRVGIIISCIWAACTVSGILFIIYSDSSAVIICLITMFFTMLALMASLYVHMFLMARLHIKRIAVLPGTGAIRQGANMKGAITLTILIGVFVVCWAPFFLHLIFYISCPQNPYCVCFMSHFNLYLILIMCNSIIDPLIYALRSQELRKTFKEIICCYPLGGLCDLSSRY
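Assay system: human MC4R-expressing U2OS cells; reagent: Melanotan II stimulation of cells; dosing: 6.5 µM single dose; timing: compound 30 min, challenge 1 h, detection 1 h; signal: TR-FRET cAMP assay; replicates: one well per compound, no replicates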
Exocytosis inh: blocks lytic granule exocytosis; TALL-104 LAMP-1 surface exposure, flow cytometry; cells stimulated with thapsigargin and PMA; inhibition, % at 10 µM; 360,000 compounds, 0.66% hits;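 active = inhibition above about 55%, limit read from the data; inconclusive = no clear call, values can overlap the other calls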
ABCB6 inh 2: human ABCB6 transporter inhibition; Q9NP58; fluorescence ratio to DMSO, % at 10 µM; 360,000 compounds, 0.19% hits; K562-ABCB6 porphyrin accumulation, flow cytometry, 1 h; active compounds read low;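 active = fluorescence ratio to DMSO below 75%, the collection mean minus 3 SD; inconclusive = too few cells collected in the well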;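 also: signal is porphyrin accumulated inside mitochondria; 100% equals median channel fluorescence of DMSO control wells; lower ratio means ABCB6 inhibition with less porphyrin fluorescence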
TbMetRS inhib: blocks T. brucei methionyl-tRNA synthetase activity | inhibition, % at 11.9 µM | purified T. brucei MetRS, ATP depletion, Kinase-Glo luminescence | 360,000 compounds, 0.4% hits;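 active = inhibition above a per-plate cutoff of the control wells' mean inhibition plus 3 SD, cut at about 5.5% in these data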;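 also: 0% = DMSO wells median and 100% = median of wells with control inhibitor compound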
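Test system: purified T. brucei MetRS enzyme. Also added: ATP, methionine and E. coli bulk tRNA substrates. Compound: 11.9 µM single point. Schedule: 15 min enzyme-compound preincubation, 2 h reaction, 10 min detection, 25 °C. Signal: luciferase luminescence of residual ATP, Kinase-Glo. Evaluation: percent inhibition versus plate control medians. Controls: DMSO wells, low control.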
MC4R barr agon: activates human MC4R beta-arrestin recruitment; U2OS MC4R beta-arrestin complementation, luminescence; percent of melanotan II response, DMSO zero; P32245; 360,000 compounds, 0.98% hits; AID 540308; activation, % at 8.9 µM;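 active = activation above a per-plate cutoff, the mean activation of sample wells on that plate plus 3 SD, cut at about 8% in these data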
* marks the source's active call; other numbers are inactive results; ? = inconclusive; nt = not tested or not shown. Hits are enriched below; roughly 2.6% of the tested compounds scored in any of these assays.

SMILES | iPSC survival up | MC4R antag cAMP | Exocytosis inh | ABCB6 inh 2 | TbMetRS inhib | MC4R barr agon
COC(=O)c1[nH]c2cc(OC)c(OC)cc2c1/C=N/Nc1ccccc1 | -1 | -4 | -3 | 96 | -1 | 3
CCC(c1ccccc1)c1nnc(NC(=O)c2ccco2)s1 (stereo unspecified) | 0 | 6 | -5 | 100 | 0 | 1
COC(=O)C(NC(=O)c1ccccc1)=C1CCCCC1 | 4 | 1 | -2 | 74* | -1 | -1
O=C(c1ccco1)N1N=C(c2ccco2)CC1c1ccc(Cl)cc1Cl (stereo unspecified) | -5 | 9 | 0 | 101 | 0 | 2
Cc1csc(NC(=O)COc2ccc3c(C)cc(=O)oc3c2)n1 | 0 | -9 | 2 | 107 | 0 | 9.4*
CCCCCCCCCCS(=O)(=O)N/N=C/c1ccc(O)cc1 | 2 | 2 | 1 | 97 | -1 | 9.0*
COC(=O)C1(C(=O)OC)C[C@H](/C=C/c2ccccc2)N(Cc2ccccc2OC)[C@@H]1c1ccccc1 | nt | nt | 11 | nt | 0 | nt
CCOc1cccc2sc(Nc3nc4ccc(NC(C)=O)cc4s3)nc12 | 2 | 9 | 6 | 92 | 0 | -1
N/C(Cc1ccc(Cl)cc1Cl)=N\OC(=O)c1ccc(Br)o1 | 0 | 13 | -2 | 101 | 0 | 8.3*
O=[N+]([O-])c1ccc(Nc2nc(NC3CCCCC3)nc(N3CCCC3)n2)cc1 | -2 | 2 | 78* | 102 | -1 | 3
CCOC(=O)c1c(NC(=O)Cn2nc(C(=O)O)c3ccccc3c2=O)sc(CC)c1C | -1 | 11 | 1 | 97 | -1 | 8
O=C(Nc1ccc(Br)cc1)c1cccc(S(=O)(=O)Nc2cnc3ccccc3c2)c1 | 0 | 3 | 7 | 93 | 65* | -1
O=C(Nc1ccc(Cl)cc1)C1=Cc2ccccc2OC1 | 0 | 12 | -2 | 103 | -1 | 5
Cc1cccn2c(=O)c(/C=C(\C#N)C(=O)NC3CCS(=O)(=O)C3)c(Oc3ccc(F)cc3)nc12 (stereo unspecified) | 0 | -2 | 74* | 89 | -1 | 0
COc1cc(C(C)=O)ccc1OCC(O)CNCC(O)c1ccccc1 (stereo unspecified) | 0 | 1 | 5 | 99 | 0 | -1
COC(=O)c1cc2c(n1S(=O)(=O)c1ccc(C)cc1)C(=O)C(=O)c1[nH]cc(C(=O)OCc3ccccc3)c1-2 | -3 | -27 | 21 | 100 | 0 | 37*
CC1=C(C)/C(=N\OS(=O)(=O)c2ccc(C)cc2)C=CC1=O | -2 | 16 | 46 | 120 | -1 | 1
COc1ccc(CN2C[C@H]3CON(C)[C@H]3C[C@H]2c2ccc(-c3ccccc3)cc2)cc1 | 1 | nt | 2 | 99 | -1 | nt
O=C(COC(=O)c1ccco1)NNC(=O)c1ccc(Cl)cc1 | 0 | 10 | 2 | 95 | 0 | -4
Cc1cccc(C)c1-n1nnnc1-c1nc2cc(Br)ccc2[nH]c1=O | 0 | nt | 77* | 103 | 4 | nt
CC(=O)C(=Nc1ccccc1Cl)NNc1ccc(Cl)cc1 | 0 | 5 | 89* | 96 | 1 | 0
N#CCC(=O)N/N=C/c1cn(Cc2ccccc2C#N)c2ccccc12 | 2 | 11 | -10 | 99 | 0 | 2
CC(=O)c1cccc(NC(=O)C(C)Sc2nnc3ccccn23)c1 (stereo unspecified) | -3 | 15 | -2 | 97 | 0 | 2
CC(OC(=O)c1ccc2c(=O)n3c(nc2c1)CCC3)C(=O)Nc1ccc(C(N)=O)cc1 (stereo unspecified) | 26* | 4 | -1 | 91 | 0 | 0
Cc1cc2c(c(=O)n1C1CC1)C(c1cccc(Cl)c1)C(C#N)=C(N)O2 (stereo unspecified) | -1 | -3 | 0 | 96 | 63* | -1
SMILES | iPSC survival up | MC4R antag cAMP | Exocytosis inh | ABCB6 inh 2 | TbMetRS inhib | MC4R barr agon
COc1cccc(OC)c1C(=O)Nn1c(-c2cccc(C)c2)nc2ccccc2c1=O | -1 | 3 | -1 | 93 | 0 | -1
C=CCn1c(SCC(=O)NNC(=O)Nc2ccc(C)cc2)nnc1-c1ccccc1 | 0 | 5 | 7 | 95 | 0 | -1
O=c1c(Cc2ccccc2)c(O)ccn1C1CCCCCCC1 | 0 | 17 | 6 | 96 | 0 | -3
COc1cccc(C(=O)N=c2sc3cc(S(C)(=O)=O)ccc3n2C)c1 | -1 | 2 | -1 | 101 | -1 | -2
COc1ccc(/C=C/C(=O)N2CCN(C)CC2)cc1OC | -1 | 15 | -1 | 94 | 1 | -1
C=COCCCNc1ncnc2sc(-c3ccccc3)cc12 | 0 | 0 | 43 | 88 | 0 | 1
COc1ccccc1NC1=C(NC(C)=O)C(=O)c2ccccc2C1=O | -3 | -23 | 90* | 102 | 0 | -2
CC(=NCCc1ccccc1)C1=C(O)CSC1=O | -2 | 3 | -4 | 74* | -1 | 2
C=CCn1c(SCC(=O)Nc2ccc(-c3nc4ccc(C)cc4s3)cc2)nnc1-c1ccccc1 | -3 | -12 | -4 | 97 | 0 | 38*
COc1cc(-c2cnc3c(NC=O)cc(-c4cccc(NC(C)=O)c4)cn23)cc(OC)c1OC | 0 | -65 | 18 | 99 | 0 | -2
O=C(/C(=C/c1cccnc1)n1ccnc1)c1ccc(Cl)cc1Cl | 2 | 9 | 96* | 95 | 0 | 2
COc1ccc(Cl)cc1S(=O)(=O)NC(C)C(=O)NCCCn1ccnc1 (stereo unspecified) | 0 | -1 | 3 | 98 | 0 | -1
CC(C)C[C@@H](CN1CCCC1CN1C(=S)NC[C@@H]1Cc1ccc(O)cc1)N1C[C@H](Cc2ccc(O)cc2)N(CC2CCCCC2)C1=S (stereo partly specified) | -4 | 11 | 57* | 100 | -1 | -4
CCOc1ccc(C(=O)Nc2cc(-c3nc4ccccc4[nH]3)ccc2C)cc1[N+](=O)[O-] | -3 | -33 | 29 | 160 | 13* | 0
CC(=O)Nc1ccc(S(=O)(=O)Nc2nc3ccccc3nc2Nc2ccc(C(=O)O)c(O)c2)cc1 | 6 | -2 | 22 | 92 | 0 | 0
O=[N+]([O-])c1cc([N+](=O)[O-])c(Oc2c(F)cccc2F)cc1NN1CCCCC1 | -2 | 7 | 78* | 100 | 0 | -2
COc1ccc(CNCCC(c2ccccc2)c2ccc3c(c2)OCO3)cc1 (stereo unspecified) | -1 | 0 | 6 | 97 | -2 | 9.1*
CC(OC(=O)c1ccc(S(=O)(=O)N2CCCCC2)cc1)C(=O)Nc1ccc(C(N)=O)cc1 (stereo unspecified) | 40* | 2 | 2 | 105 | 0 | -1
COc1ccc(NC(=O)CC(C)C)c(OC)c1 | 2 | 2 | 2 | 103 | -1 | -1
Cc1ccc(NC(=O)C(=O)NC(C)C2COc3ccccc3O2)cc1 (stereo unspecified) | 0 | -3 | -5 | 97 | 0 | 11*
Cc1cccc(/C=C2/Sc3ccc(C(=O)NCCCN4CCOCC4)cc3NC2=O)c1 | 0 | 5 | 60* | 94 | 0 | -2
Cc1ccc(C(=O)/C=C/Nc2ccc3c(c2)OCO3)cc1 | -4 | 5 | 1 | 96 | 0 | 12*
Cc1cccc(C)c1OCCOC(=O)c1ccc(S(=O)(=O)N2CCCC2)cc1 | 1 | 11 | 5 | 97 | 0 | -2
